≈ marks a conversion by molar mass, not a printed value.
Columns and labels:
[1] = cited from earlier work
[2] = Solubility of curcumin in various vehicles; format: physicochemical
Method in brief: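 Excess test compound was shaken in 1 mL vehicle in a water bath at room temperature for 48 h. It was then centrifuged at 12,000 rpm for 10 min and passed through a 0.45 μm filter, and the supernatant was diluted in methanol. Quantified by HPLC: C18 column (5 μm, 4.6 × 250 mm) at room temperature, methanol:water (3.6% glacial acetic acid) 73:27 v/v, 1.0 mL/min, detection at 428 nm.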

HT-29 cells = assay: MTT cytotoxicity assay; format: cell-based; settings: Homo sapiens, HT-29, 24 h, read-out: IC50 (50% cell killing)
Method in brief: (§1)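 Cells were kept in folate-free RPMI 1640 with 10% FBS at 37°C and 5% CO2, then seeded at 5000/well and left to attach for 24 h. Test compound was given free (DMSO), in SMEDDS or in FSMEDDS, ±1 mM free folate, at 1, 5, 10, 20 and 40 μM for 24 h at 37°C. After three PBS washes, MTT was added for 4 h, formazan dissolved in DMSO, and OD read at 570 nm. Triplicates; IC50 from concentration–viability curves.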

Hela cells = assay: MTT cytotoxicity assay; format: cell-based; settings: Homo sapiens, 24 h, read-out: IC50 (50% cell killing)
Method in brief: as §1

solubility at 48 h ([2]; Capryol 90 (oil), oil or lipid, thermodynamic from solid): 9430 ± 800 µg/mL (≈ 25.6 mM) | solubility at 48 h ([2]; Cremophor EL (surfactant), organic solvent or mixture, thermodynamic from solid): 65800 ± 4800 µg/mL (≈ 179 mM) | solubility at 48 h ([2]; Emulsifier OP (surfactant), organic solvent or mixture, thermodynamic from solid): 5160 ± 1030 µg/mL (≈ 14 mM) | solubility at 48 h ([2]; Labrafil M1944CS (oil)): 3170 ± 130 µg/mL (≈ 8.61 mM) | solubility at 48 h ([2]; Labrasol (surfactant), organic solvent or mixture, thermodynamic from solid): 99300 ± 1730 µg/mL (≈ 270 mM) | solubility at 48 h ([2]; PEG 400 (cosurfactant), organic solvent or mixture, thermodynamic from solid): 159800 ± 480 µg/mL (≈ 434 mM) | solubility at 48 h ([2]; Tween 80 (surfactant), organic solvent or mixture, thermodynamic from solid): 4860 ± 1150 µg/mL (≈ 13.2 mM) | solubility at 48 h ([2]; castor oil (oil), oil or lipid, thermodynamic from solid): 1560 ± 470 µg/mL (≈ 4.23 mM) | solubility at 48 h ([2]; ethanol (cosurfactant), organic solvent or mixture, thermodynamic from solid): 5980 ± 630 µg/mL (≈ 16.2 mM) | solubility at 48 h ([2]; ethyl oleate (oil), oil or lipid, thermodynamic from solid): 1040 ± 20 µg/mL (≈ 2.82 mM) | solubility at 48 h ([2]; isopropyl myristate (oil), oil or lipid, thermodynamic from solid): 510 ± 50 µg/mL (≈ 1.38 mM)
Structure (SMILES): COc1cc(/C=C/C(=O)CC(=O)/C=C/c2ccc(O)c(OC)c2)ccc1O [curcumin]
Solubility of curcumin in the aqueous medium [1]: about 11 ng/g | IC50 (HT-29 cells): 25.6 ± 2.23 µM | IC50 (Hela cells): 30.4 ± 1.71 µM

From article PMC3263408 (International Journal of Nanomedicine, 2012)
